From ChEMBL document CHEMBL4261552, “4-Hydroxy-N-[3,5-bis(trifluoromethyl)phenyl]-1,2,5-thiadiazole-3-carboxamide: a novel inhibitor of the canonical NF-κB cascade” (Medchemcomm, 2017)

Columns and labels:
MDA-MB-231 [1] = experiment: Inhibition of constitutively activated canonical NF-kB signaling pathway in human MDA-MB-231 cells assessed as residual activity at 10 uM after 24 hrs by luciferase reporter gene assay relative to control; assay type: cell-based
How it was run: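 MDA-MB-231 cells (constitutive NF-κB) nucleofected with 3 µg of NF-κB-RE firefly luciferase plus TK-Renilla plasmids (10:1), then cultured 24 h. Compound added for a further 6 h or 24 h, without stimulus. Firefly/Renilla ratio expressed as % of DMSO-treated control; mean ± SD of three independent experiments.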

[2] = molecular target: T1, Inhibitor of nuclear factor kappa-B kinase subunit alpha (Homo sapiens) (UniProt O15111); experiment: Inhibition of human IKKalpha at 100 uM using ERLLDDRHDSGLDSMKDEE as substrate after 60 mins in presence of ATP by ADP-Glo kinase assay relative to control
T1 sequence (whole entry): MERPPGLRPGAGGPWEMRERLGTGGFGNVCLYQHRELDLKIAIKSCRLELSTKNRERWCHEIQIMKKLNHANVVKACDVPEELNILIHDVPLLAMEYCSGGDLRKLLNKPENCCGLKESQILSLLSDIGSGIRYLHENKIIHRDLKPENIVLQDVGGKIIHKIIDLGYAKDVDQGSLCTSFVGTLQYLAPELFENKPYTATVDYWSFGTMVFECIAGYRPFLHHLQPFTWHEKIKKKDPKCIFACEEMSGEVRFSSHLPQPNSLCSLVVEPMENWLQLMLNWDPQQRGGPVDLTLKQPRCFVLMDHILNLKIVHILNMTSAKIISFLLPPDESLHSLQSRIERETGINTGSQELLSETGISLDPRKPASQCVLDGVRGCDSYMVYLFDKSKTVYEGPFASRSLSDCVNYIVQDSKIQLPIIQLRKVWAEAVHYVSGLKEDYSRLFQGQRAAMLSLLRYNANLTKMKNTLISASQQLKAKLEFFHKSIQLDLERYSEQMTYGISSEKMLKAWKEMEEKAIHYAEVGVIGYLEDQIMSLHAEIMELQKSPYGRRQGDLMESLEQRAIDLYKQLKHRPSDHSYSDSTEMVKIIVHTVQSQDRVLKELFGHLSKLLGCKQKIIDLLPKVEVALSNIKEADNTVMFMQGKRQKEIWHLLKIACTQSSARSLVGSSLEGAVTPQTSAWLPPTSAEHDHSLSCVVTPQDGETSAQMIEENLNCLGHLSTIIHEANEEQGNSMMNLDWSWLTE

[3] = molecular target: Mitogen-activated protein kinase kinase kinase 14 (Homo sapiens, UniProt Q99558); experiment: Inhibition of human NIK at 100 uM using AKDVDQGSLCTSFVGTLQY as substrate after 60 mins in presence of ATP by ADP-Glo kinase assay relative to control
Chain of Mitogen-activated protein kinase kinase kinase 14 (Q99558 whole entry, looked up): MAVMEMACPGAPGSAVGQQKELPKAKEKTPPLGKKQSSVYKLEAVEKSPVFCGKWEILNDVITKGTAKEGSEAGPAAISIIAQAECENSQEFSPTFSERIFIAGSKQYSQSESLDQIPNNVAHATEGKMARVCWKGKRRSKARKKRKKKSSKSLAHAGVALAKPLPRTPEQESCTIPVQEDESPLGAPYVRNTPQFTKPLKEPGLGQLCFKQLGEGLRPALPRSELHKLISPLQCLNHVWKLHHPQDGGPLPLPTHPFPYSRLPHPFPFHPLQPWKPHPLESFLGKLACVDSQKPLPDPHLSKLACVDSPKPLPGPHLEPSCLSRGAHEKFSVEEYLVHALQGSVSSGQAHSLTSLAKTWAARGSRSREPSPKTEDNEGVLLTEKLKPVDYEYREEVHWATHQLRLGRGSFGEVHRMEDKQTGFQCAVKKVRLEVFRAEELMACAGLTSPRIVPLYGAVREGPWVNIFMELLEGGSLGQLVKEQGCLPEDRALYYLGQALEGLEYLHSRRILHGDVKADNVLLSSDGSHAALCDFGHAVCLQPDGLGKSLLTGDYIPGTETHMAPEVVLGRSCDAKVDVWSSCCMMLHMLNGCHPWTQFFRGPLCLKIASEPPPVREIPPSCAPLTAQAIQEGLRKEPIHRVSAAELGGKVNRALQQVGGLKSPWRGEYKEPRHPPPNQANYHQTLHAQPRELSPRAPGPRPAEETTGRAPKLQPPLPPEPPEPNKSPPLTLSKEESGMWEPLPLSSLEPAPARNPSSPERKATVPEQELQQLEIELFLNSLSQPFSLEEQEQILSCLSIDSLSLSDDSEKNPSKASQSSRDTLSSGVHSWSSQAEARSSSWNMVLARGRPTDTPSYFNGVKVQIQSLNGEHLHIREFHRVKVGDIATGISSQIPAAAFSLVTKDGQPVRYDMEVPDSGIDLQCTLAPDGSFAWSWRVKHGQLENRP

[4] = molecular target: T2, Inhibitor of nuclear factor kappa-B kinase subunit epsilon (Homo sapiens) (UniProt Q14164); experiment: Inhibition of human IKKepsilon at 100 uM using ERLLDDRHDSGLDSMKDEE as substrate after 60 mins in presence of ATP by ADP-Glo kinase assay relative to control
T2 sequence (whole entry): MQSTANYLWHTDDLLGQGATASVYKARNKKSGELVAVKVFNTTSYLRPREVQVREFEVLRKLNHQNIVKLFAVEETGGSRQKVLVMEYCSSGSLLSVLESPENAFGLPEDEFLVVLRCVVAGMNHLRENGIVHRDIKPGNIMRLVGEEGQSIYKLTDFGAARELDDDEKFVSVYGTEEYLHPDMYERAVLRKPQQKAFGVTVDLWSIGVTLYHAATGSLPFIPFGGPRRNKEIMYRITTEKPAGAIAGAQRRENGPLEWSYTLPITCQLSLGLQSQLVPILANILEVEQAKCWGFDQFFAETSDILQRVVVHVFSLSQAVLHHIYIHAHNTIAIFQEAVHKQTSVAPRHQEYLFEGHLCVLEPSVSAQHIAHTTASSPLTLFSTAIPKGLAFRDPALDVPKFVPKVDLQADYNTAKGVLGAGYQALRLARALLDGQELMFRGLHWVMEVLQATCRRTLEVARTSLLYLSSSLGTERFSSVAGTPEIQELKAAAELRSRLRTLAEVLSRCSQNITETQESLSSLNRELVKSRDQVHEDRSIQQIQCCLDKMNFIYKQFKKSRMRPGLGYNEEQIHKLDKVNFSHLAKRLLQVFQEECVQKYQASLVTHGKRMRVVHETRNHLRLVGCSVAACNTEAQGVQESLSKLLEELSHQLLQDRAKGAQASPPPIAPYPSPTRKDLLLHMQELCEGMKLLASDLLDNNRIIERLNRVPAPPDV

MDA-MB-231 [5] = experiment: Cytotoxicity against human MDA-MB-231 cells after 72 hrs by CellTox green assay; assay type: cell-based; settings: MDA-MB-231, 72 h
How it was run: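 MDA-MB-231 cells (5×10^3/well) exposed to 0.001 - 100 µM compound or DMSO vehicle for 72 h. Membrane-integrity loss read by CellTox green fluorescence. IC50 taken by nonlinear regression; mean ± SD of three independent experiments.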

[6] = molecular target: T3, Inhibitor of nuclear factor kappa-B kinase subunit alpha (Homo sapiens, UniProt O15111); experiment: Inhibition of human IKKalpha using ERLLDDRHDSGLDSMKDEE as substrate after 60 mins in presence of ATP by ADP-Glo kinase assay
T3 sequence (O15111 whole entry): T1 sequence (whole entry)

MDA-MB-231 [7] = experiment: Antiproliferative activity against human MDA-MB-231 cells assessed as DNA content after 72 hrs by Hoechst 33258 staining based fluorescence assay; assay type: functional, cell-based; settings: MDA-MB-231, 72 h
How it was run: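 MDA-MB-231 cells (5 x 10³/well) grown in DMEM with 10% FBS and exposed to 0.001 - 200 µM compound or DMSO vehicle for 72 h. Cells were washed with PBS and lysed in 0.02% SDS in SSC buffer for 1 h at 37 °C. Hoechst 33258 (1 µg/mL) was then added and fluorescence read at ex 355/em 460 nm. IC50 taken by nonlinear regression; mean ± SD of three independent experiments.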

SMILES | Activity (MDA-MB-231 [1]) [%] | inhibition [2] [%] | inhibition [3] [%] | inhibition [4] [%] | IC50 (MDA-MB-231 [5]) [µM] | IC50 [6] [µM] | IC50 (MDA-MB-231 [7]) [nM]
O=C(Nc1cc(C(F)(F)F)cc(C(F)(F)F)c1)c1nsnc1O | 63 | 25.2 | 4.34 | 30.2 | 53 | > 100 | 1290
O=C(Nc1cc(C(F)(F)F)cc(C(F)(F)F)c1)c1cc(Cl)ccc1O [IMD-0354] | 58.3 | 3.45 | 13.8 | 30.5 | 0.85 | > 100 | 640
